Published values gathered from unrelated publications.
Protocols differ between the studies behind these lines.
Target: Serine/threonine-protein kinase PLK2 (PLK2, Homo sapiens, UniProt Q9NYY3)

SMILES	assay	conditions	remaining binding [%]
CNC(=O)Nc1ccc2c(c1)CC[C@@]21OC(=O)N(CC(=O)N(Cc2ccc(F)cc2)[C@@H](C)C(F)(F)F)C1=O	cell-free assay, competition with immobilised ligand	1 µM	91
CN(C)c1nccc(-c2cnn3ncccc23)n1	binding	1 µM	100
O=C(NCC1CCOCC1)c1n[nH]cc1NC(=O)c1c(F)cccc1F	binding, competition with immobilised ligand	1 µM	96
FC(F)(F)Oc1cccc(-c2cnc3ccc(-c4ccncc4)nn23)c1	cell-free assay, competition with immobilised ligand	5 µM	77
CS(=O)(=O)NCC[C@H](NC(=O)c1cncc2c1cnn2-c1ccc(F)cc1)c1ccnc(S(C)(=O)=O)c1	cell-free assay, competition with immobilised ligand	1 µM	100
CNC(=O)[C@@H]1CC[C@@H](n2c(-c3ccc4cnccc4c3)nc3ccc(C(=O)NCc4cccc(C(N)=O)c4)cc32)C1	binding, competition with immobilised ligand	1 µM	96
CCS(=O)(=O)c1cc2cc(C[C@@](O)(CC(C)(C)c3ccc(F)cc3C(N)=O)C(F)(F)F)[nH]c2cn1	cell-free assay, competition with immobilised ligand	1 µM	100
c1cnn2ncc(-c3ccnc(N4CCC45COC5)n3)c2c1	binding	1 µM	87
O=C(c1ccc(Nc2nccc(-c3cc4ccccc4s3)n2)cc1)N1CCC(N2CCCC2)CC1	binding, competition with immobilised ligand	1 µM	96
C[C@@H]1CN(c2cc(-c3nn(C)c4ccc(OC5(C)CC5)cc34)ncn2)C[C@H](C)O1	cell-free assay, competition with immobilised ligand	1 µM	68
O=C(NCCCN1CCOCC1)c1ccc(Nc2ncc(Cl)c(-c3ccc(Cl)s3)n2)cc1	binding, competition with immobilised ligand	1 µM	5.9
F[C@@H]1CCN(c2nccc(-c3cnn4ncccc34)n2)C1	binding	1 µM	100
CCC(=O)N[C@H]1CC[C@@H](C(=O)N(C)c2ccc(-c3nc4ccccc4o3)cc2)C1	cell-free assay, competition with immobilised ligand	1 µM	96
Cc1cnn2ncc(-c3ccnc(N(C)C)n3)c2c1	binding	1 µM	94
O=C(NCCCN1CCOCC1)c1ccc(Nc2nccc(-c3cc4ccccc4s3)n2)cc1	binding, competition with immobilised ligand	1 µM	44
FC(F)(F)c1ccc2c(c1)nc(-c1cccnc1)n2C1CC1	cell-free assay, competition with immobilised ligand	1 µM	94
CN(CCCC(F)(F)F)c1nccc(-c2cnn3ncccc23)n1	binding	1 µM	99
c1cncc(-c2cccc(Nc3nccc(NC4CCCCC4)n3)c2)c1	binding, competition with immobilised ligand	10 µM	100
C[C@@H]1CCN(c2nccc(-c3cnn4ncccc34)n2)C1	binding	1 µM	88
COc1cnc(Nc2cccc(S(N)(=O)=O)c2)nc1N1CCN(c2ccccc2)C(=O)C1	binding, competition with immobilised ligand	1 µM	80
